Experimental data gathered from unrelated publications.
Read-out: enzyme activity
Action: inhibitor
rep main protease: Replicase polyprotein 1ab, main protease (rep, Severe acute respiratory syndrome coronavirus 2, UniProt P0DTD1)
rep papain-like protease: Replicase polyprotein 1ab, papain-like protease (rep, Severe acute respiratory syndrome coronavirus 2, UniProt P0DTD1)

Structure (SMILES) | target | test | conditions | inhibition [%]
O=C(/C=C/c1ccc2ncccc2c1)N1CCC[C@@]2(CCN(C(=O)c3cc(=O)[nH]c(=O)[nH]3)C2)C1 | rep main protease | – | 5 µM | 18
Cn1c(C(=O)Nc2ccc3c(c2)OCCO3)cc2c(=O)n3ccccc3nc21 | rep main protease | – | 100 µM | 71
CC(C)=CCc1cc(-c2oc3cc(O)cc(O)c3c(=O)c2O)ccc1O | rep papain-like protease | – | 8 µM | 59.9
O=C(O)c1cc(O)c2c(c1)[C@H]([C@H]1c3cc(C(=O)O)cc(O)c3C(=O)c3c(O[C@@H]4O[C@H](CO)[C@@H](O)[C@H](O)[C@H]4O)cccc31)c1cccc(O[C@@H]3O[C@H](CO)[C@@H](O)[C@H](O)[C@H]3O)c1C2=O | rep main protease | – | 20 µM | 100
O=C1C=CC(=O)c2ccccc21 | rep main protease | – | 1 µM | 90.5
N=C(N)c1ccc2cc(OC(=O)c3ccc(N=C(N)N)cc3)ccc2c1 | rep main protease | – | 10 µM | 13
COC(=O)C1=CO[C@@H](O[C@@H]2O[C@H](CO)[C@@H](O)[C@H](O)[C@H]2O)[C@@H]2[C@@H](C)[C@@H](O)C[C@H]12 | rep papain-like protease | – | 50 µM | -1.7
C/N=c1\nc(-c2ccccc2)n(-c2ccccc2)s1 | rep main protease | – | 1 µM | 96.3
CCc1ccc(NC(=O)c2cc3c(=O)n4ccccc4nc3n2C)cc1 | rep main protease | – | 1 µM | 11
COc1cccc2c1C(=O)C(C(C)=O)=CC2=O | rep main protease | – | 1 µM | 94.3
Cc1ccc(NC(=O)c2cc3c(=O)n4cccc(C)c4nc3n2C)cc1Cl | rep main protease | – | 1 mM | 75
CCC(=O)Oc1cccc2c1C(=O)C=CC2=O | rep main protease | – | 0.1 µM | 35
O=c1cc(-c2ccc(O)cc2)oc2cc(O)c(O)c(O)c12 | rep papain-like protease | – | 50 µM | 65.7
O=c1c(O)c(-c2ccc(O)cc2)oc2cc(O)cc(O)c12 | rep main protease | FRET | 10 µM, 10 min | 45
Cc1cc(O)c2c(c1)C(=O)C=CC2=O | rep main protease | – | 10 µM | 103
Cc1cccn2c(=O)c3cc(C(=O)Nc4ccc(N(C)C)cc4)n(C)c3nc12 | rep main protease | – | 1 µM | 3.5
COc1ccc(OC)c2c1C(=O)C=CC2=O | rep main protease | – | 1 µM | 75.1
O=C(/C=C/c1ccc(O)c(O)c1)OC1CC(OC(=O)/C=C/c2ccc(O)c(O)c2)(C(=O)O)CC(O)C1O (stereo not drawn) | rep papain-like protease | – | 50 µM | 14.4
Cc1ncc(/C=C\C(=O)N2C[C@@H](NC(=O)c3ccc[nH]c3=O)CC3(CCOCC3)C2)c(=O)[nH]1 | rep main protease | – | 5 µM | 15.5
Cc1cc(NC(=O)c2cc3c(=O)n4cccc(C)c4nc3n2C)ccc1Br | rep main protease | – | 100 µM | 59
O=c1c(O)c(-c2ccccc2)oc2cc(O)cc(O)c12 | rep main protease | FRET | 10 µM, 10 min | 25 to 50
COc1cc2ccc(=O)oc2cc1O | rep main protease | fluorescence | 10 µM, pH 7.2 | 61
Oc1ccc(/C=C/c2cc(O)cc(O)c2)cc1 | rep main protease | FRET | 10 µM, 10 min | > 50
O=C1NCc2c1cccc2C(=O)N[C@H](CNC(=O)c1ccnc2[nH]ncc12)c1ccccc1 | rep main protease | – | 5 µM | 10
COCOc1cc(C)cc2c1C(=O)C=CC2=O | rep main protease | – | 10 µM | 79.6
O=C(Oc1cc(Cl)cc([N+](=O)[O-])c1)c1cccc2[nH]ccc12 | rep main protease | fluorescence | 10 µM, pH 7.2 | 1

Structure (SMILES) | target | test | conditions | inhibition [%]
CC(=O)N[C@H](CCCCN)C(=O)N[C@H](Cc1c[nH]c2ccccc12)C(=O)N[C@H](CO)C(=O)N[C@H](Cc1ccc(O)cc1)C(=O)N[C@H](CCC(N)=O)C(=O)N1CCC[C@@H]1C(=O)N[C@@H](C(=O)N[C@H](Cc1c[nH]c2ccccc12)C(=O)N[C@H](CC(=O)O)C(=O)N[C@H](Cc1c[nH]c2ccccc12)C(=O)N[C@@H](C(=O)N[C@H](Cc1c[nH]c2ccccc12)C(=O)N[C@H](CO)C(=O)N[C@H](CCC(=O)O)C(=O)N[C@H](Cc1c[nH]cn1)C(=O)N[C@H](C)C(=O)N[C@H](CCCNC(=N)N)C(N)=O)[C@H](C)O)[C@H](C)O | rep main protease | fluorescence | 140 µM | 100
COc1cc(CC(C)NCc2cc(NC(=O)c3ccccn3)cc(C(=O)N(C)C)c2)ccc1O (stereo not drawn) | rep main protease | – | 100 µg/mL | 5.47
Cn1cc2c(n1)c(=O)n(Cc1ccc(F)cc1)c1nn(CCOc3ccc(F)cc3)c(=O)n21 | rep main protease | – | 20 µM | 13
CC1=CC(=O)c2c(O)cccc2C1=O | rep main protease | – | 10 µM | 7.7
O=C(O)[C@]1(O)C[C@@H](O)[C@@H](O)[C@H](O)C1 | rep main protease | FRET | 10 µM, 10 min | < 25
C[C@@H]1O[C@@H](O[C@@H]2[C@@H](O)[C@H](OCCc3ccc(O)c(O)c3)O[C@H](CO)[C@H]2OC(=O)/C=C/c2ccc(O)c(O)c2)[C@H](O)[C@H](O)[C@H]1O | rep main protease | – | 100 µM | 97
Cn1c(C(=O)Nc2ccc(Cl)cc2)cc2c(=O)n3ccccc3nc21 | rep main protease | – | 1 µM | 7.4
O=[N+]([O-])c1cccc(-c2nc(O)c3ccccc3n2)c1 | rep main protease | – | 20 µM | 22.3
Cc1ccc2nc(Cl)c(/C=N/c3cccc([N+](=O)[O-])c3)cc2c1 | rep papain-like protease | – | 100 µM | 21.7
Cc1cc(O)c2c(=O)c3c(O)cc(O)c4c5c(O)cc(O)c6c(=O)c7c(O)cc(C)c8c1c2c(c34)c(c78)c65 | rep main protease | – | 20 µM | 31.5
COc1cc(O)c2c(c1)OC/C(=C\c1ccc(O)cc1)C2=O | rep main protease | – | 20 µM | 16.7
O=C(O)[C@H]1O[C@@H](Oc2cc3oc(-c4ccc(O)cc4)cc(=O)c3c(O)c2O)[C@H](O)[C@@H](O)[C@@H]1O | rep main protease | – | 10 µM | 18.9
Cn1c(=O)n(C)c2cc(CNc3ccc4c(c3)OCO4)ccc21 | rep main protease | – | 20 µM | 22.3
COc1ccc2nc(Cl)c(/C=N/c3ccc(-c4nc5ccccc5[nH]4)cc3)cc2c1 | rep papain-like protease | – | 10 µM | 2.1
O=C(O)c1cc(N(Cc2ccccc2O)Cc2cc(O)ccc2O)ccc1O | rep main protease | – | 20 µM | -1.57
CC(C)C[C@H](NC(=O)[C@@H](NC(=O)OCc1ccccc1)C(C)(C)C)C(=O)N(C)N(C#N)CCC(N)=O | rep main protease | fluorescence | 50 µM, pH 7.2 | 100
Cc1ccc2nc(Cl)c(C=Nc3cc(Br)ccn3)cc2c1 | rep papain-like protease | – | 10 µM | 4.6
COc1cc([C@H]2OC[C@H]3[C@@H]2CO[C@H]3c2ccc(OC)c(OC)c2)ccc1O | rep papain-like protease | – | 50 µM | 8.5
Clc1nc2ccccc2cc1/C=N\c1ccc(Br)nc1 | rep papain-like protease | – | 100 µM | 6.2
O=C(NCc1cccnc1)Nc1csc([N+](=O)[O-])c1 | rep main protease | – | 20 µM | 4.45
O=C(Oc1cncc(Cl)c1)c1cc2cc(Cl)ccc2[nH]1 | rep main protease | fluorescence | 10 µM, pH 7.2 | 100
Cc1cc(OCc2ccccc2)c2c(c1)C(=O)C=CC2=O | rep main protease | – | 10 µM | 96.4
C=C1C(=O)OC2C1C(O)CC1(C)C(O)CCC(C=O)C21 (stereo not drawn) | rep main protease | – | 20 µM | -62
CN(C)C(=S)SC(=S)N(C)C | rep main protease | – | 20 µM | -6.7
COc1cc(C[C@@H](C)[C@@H](C)Cc2ccc(O)c(OC)c2)ccc1O | rep main protease | FRET | 8 µM | 45
